Bioassay records deposited in PubChem BioAssay by Broad Institute.
This is a sample that favours compounds with a hit; in the whole collection about 0.44% have one here.
PglD inh: C. jejuni PglD acetyltransferase inhibitors, primary screen, biochemical, DTNB colorimetric, single point; purified PglD enzyme, DTNB colorimetric CoA detection; inhibition, % at 12.5 µM; hit rate 0.098% among 360,000; AID 602405, 2012; in the data active = inhibition above about 16%, passing the limit was not always enough; inconclusive = no clear call, values can overlap the other calls
S100A4 inh HTS: inhibitors of S100A4-myosin IIA peptide binding, primary screen, biochemical, fluorescence polarization, TAMRA-MyoIIA peptide. Protein S100-A4 (Homo sapiens), P26447. inhibition, % at 10.7 µM. hit rate 0.14% among 360,000;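 active = mean inhibition of at least 70% across replicates, with every replicate also reaching that level; inconclusive = mean inhibition reaches 70% but some replicates fall short; inactive = mean inhibition below 70%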
Target sequence (P26447 whole entry, looked up): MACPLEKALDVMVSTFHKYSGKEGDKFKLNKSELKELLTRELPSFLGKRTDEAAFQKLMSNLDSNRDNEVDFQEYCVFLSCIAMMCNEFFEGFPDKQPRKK
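Material: S100A4 monomer (human). Medium: Calcium-containing HEPES buffer, pH 7.2. Probe or stimulus: labelled myosin peptide probe, 5 nM. Compound dosing: one concentration per compound. Timing: polarization read 5 min after assay mix addition, stable 5–60 min. Benchmarks: DMSO as neutral control, TFP as positive control.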
PDI inh: inhibitors of human PDI, primary screen, biochemical, turbidity, single point, plate reader | Protein disulfide-isomerase (Homo sapiens), P07237 | PDI insulin aggregation turbidity, A650, 90 min | inhibition, % at 10 µM | hit rate 0.052% among 350,000 | AID 588391, 2011;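 active = mean inhibition across replicates of 30% or more, whatever share of single replicates reach that level; inconclusive = mean inhibition below 30% while every single replicate reaches 30%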
RAD54 inh: inhibitors of human RAD54 branch migration, primary screen, biochemical, fluorescence, single point; DNA repair and recombination protein RAD54-like (Homo sapiens), Q92698; RAD54 Holliday junction branch migration, FAM/BHQ fluorescence; inhibition, % at 10.4 µM; hit rate 0.14% among 360,000;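 active = mean normalized replicate activity at least 40 and at least half of replicates scoring 40 or more; inconclusive = only one of the two criteria met; inactive = mean below 40 and under half of replicates reaching 40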;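 also: 0% = median of neutral control wells and 100% = median of positive control wells; inhibitors cause a drop in the FAM fluorescence signal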
FN deposition inh: inhibitors of fibronectin matrix deposition, primary screen, AH1F cells, Alexa488-fibronectin fluorescence, plate reader. hit rate 0.086% among 350,000. inhibition, % at 12.6 µM. AH1F fibroblasts, overnight;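 active = mean inhibition across replicates of 30% or more, regardless of how many single replicates reach that level; inconclusive = mean under 30% yet at least half of replicates reach 30%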;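 also: positive control wells lacked labelled fibronectin entirely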
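Test system: AH1F fibroblast monolayer depositing Alexa488-labelled fibronectin into matrix. Input: 10000 cells per well. Technique: fluorescence, ex 485 nm, em 525 nm. Buffer or medium: DMEM plus 2% serum, read in PBS. Timing: 1 h cell adhesion before compound, then overnight fibronectin incubation. Compound: single dose, pinned. Read-out basis: inhibition from reduced deposited-fibronectin fluorescence.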
ERp5 block: inhibitors of ERp5-driven insulin aggregation, primary screen, biochemical, turbidity, absorbance 650 nm, single point | Protein disulfide-isomerase A6 (Homo sapiens), Q15084 | 90 min | inhibition, % at 9.99 µM | hit rate 0.05% among 350,000;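 active = mean replicate inhibition above about 25%, with every replicate also reaching it, limit read from the data, passing the limit was not always enough; inconclusive = only one of those two criteria met; inactive = neither criterion met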
Target sequence (Q15084 whole entry, looked up): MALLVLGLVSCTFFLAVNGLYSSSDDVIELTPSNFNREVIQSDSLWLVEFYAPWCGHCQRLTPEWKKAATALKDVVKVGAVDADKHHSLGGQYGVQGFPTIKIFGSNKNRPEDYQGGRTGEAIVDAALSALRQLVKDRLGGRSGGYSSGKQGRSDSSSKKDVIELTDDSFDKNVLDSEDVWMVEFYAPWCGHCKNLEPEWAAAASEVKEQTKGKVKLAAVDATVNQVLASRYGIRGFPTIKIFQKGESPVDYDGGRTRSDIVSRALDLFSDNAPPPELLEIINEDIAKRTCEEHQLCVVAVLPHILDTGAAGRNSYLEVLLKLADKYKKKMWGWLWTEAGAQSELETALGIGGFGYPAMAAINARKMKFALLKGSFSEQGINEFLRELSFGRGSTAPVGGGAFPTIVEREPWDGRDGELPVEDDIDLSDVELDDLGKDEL
* = called active by the depositor; ? = inconclusive; . = no result shown.

SMILES	PglD inh	S100A4 inh HTS	PDI inh	RAD54 inh	FN deposition inh	ERp5 block
COc1ccc(CN(C)C[C@@H]2Oc3ccc(NS(=O)(=O)c4ccccc4)cc3CC(=O)N([C@H](C)CO)C[C@H]2C)cc1	5	134*	.	-12	.	-2
COc1ccc(CN(C)C[C@@H]2Oc3ccc(NC(=O)Nc4ccccc4)cc3C(=O)N([C@@H](C)CO)C[C@H]2C)cc1	9	4	.	53*	.	3
COc1ccc(C(=O)N2C[C@H]3[C@@H](c4ccccc42)[C@@H](CO)N3Cc2ccc(Cl)cc2)cc1	8	15	.	-12	.	3
COCC#Cc1cnc2c(c1)C(=O)N([C@H](C)CO)C[C@H](C)[C@@H](CN(C)S(=O)(=O)c1cn(C)cn1)O2	1	-3	.	8	-10	-2
CN(C)CCNc1ccc(CO)c2oc3ccc(O)cc3c(=O)c12	.	13	13	.	4	-1
COc1ccc(NC(=O)N(C)C[C@H]2Oc3c(NC(=O)NC4CCCCC4)cccc3C(=O)N([C@H](C)CO)C[C@H]2C)cc1	-4	88*	.	-8	.	4
O=C(C[C@H]1C[C@@H]2c3cc(NC(=O)Nc4ccccc4)ccc3O[C@@H]2[C@@H](CO)O1)NC1CCCCC1	-1	2	.	-3	-16	-4
COc1ccc2c3c(n(C)c2c1)[C@@H](CO)N(C(=O)Nc1ccc(F)cc1)CC31CCN(C(=O)NC2CCCC2)CC1	.	2	.	.	.	-5
Cc1ccc(SCCc2cc[n+](CC(=O)c3ccccc3)cc2)cc1	.	-20	1	.	.	2
COc1cccc(C#Cc2cnc3c(c2)C(=O)N([C@@H](C)CO)C[C@@H](C)[C@H](CN(C)C(=O)C2CC2)O3)c1	-1	-5	.	-1	.	-3
O=C(C[C@@H]1C[C@H]2c3cc(NC(=O)NC4CCCC4)ccc3O[C@H]2[C@H](CO)O1)NCCc1ccccc1	-4	111*	.	4	-7	1
CCN1CCN(Cc2ccc(NC(=O)c3ccc(C)c(/C=C/c4cnc(Nc5cc(N6CCNCC6)nc(C)n5)cn4)c3)cc2C(F)(F)F)CC1	1	.	13	105*	.	.
O=C(c1ccccc1F)N1C[C@H]2[C@@H](c3ccccc31)[C@H](CO)N2C(=O)c1ccccc1	-6	3	.	-3	8	1
COC(=O)c1c(N)n(CCCN2CCOCC2)c2nc3ccccc3nc12	.	.	-3	79*	1	.
OC(CON=C1c2ccccc2-c2ccccc21)CN1CCNCC1 (stereo unspecified)	.	-1	-5	72*	8	10
Cc1ccc(S(=O)(=O)N2CC3(C)CN(S(=O)(=O)c4ccc(C)cc4)CC(C)(C2)C3=O)cc1	-1	.	-5	-8	34*	.
CO[C@H]1CN(C)C(=O)c2ccc(NC(=O)NC(C)C)cc2OC[C@H](C)N(C(=O)NC(C)C)C[C@@H]1C	.	.	.	.	-4	.
C[C@@H]1CCCCO[C@@H](CN(C)C(=O)c2ccccc2)[C@H](C)CN([C@H](C)CO)C(=O)c2cc(NC(=O)CCCN(C)C)ccc2O1	.	.	.	.	-5	.
O=C(/C=C/c1ccc(O)c([N+](=O)[O-])c1)c1ccc2ccccc2c1	-3	3	4	4	-3	1
CCN1CCN(Cc2ccc(NC(=O)c3ccc(C)c(NC(=O)c4ccno4)c3)cc2C(F)(F)F)CC1	2	-3	1	-9	4	-9
Cc1noc(C)c1NC(=O)Nc1ccc2c(c1)C(=O)N([C@H](C)CO)C[C@@H](C)[C@@H](CN(C)C(=O)Nc1ccc(F)cc1)O2	-1	-6	.	4	-9	51*
O=C(OCC(=O)N1CCCc2ccccc21)c1cnc(Cl)c(Cl)c1	.	-1	1	.	-1	-2
O=C(c1ccc(F)cc1)N1C[C@@H]2[C@H](c3ccccc31)[C@@H](CO)N2Cc1ccc2c(c1)OCO2	-1	6	.	-30	.	1
O=C(C[C@H]1C=C[C@@H](NS(=O)(=O)c2ccccc2F)[C@H](CO)O1)NCCCN1CCOCC1	5	3	.	2	0	-6
COc1ccc(CN(C)C[C@@H]2Oc3ccc(NC(=O)Nc4ccc(OC)cc4)cc3C(=O)N([C@@H](C)CO)C[C@H]2C)cc1	3	-11	.	62*	.	-6
SMILES	PglD inh	S100A4 inh HTS	PDI inh	RAD54 inh	FN deposition inh	ERp5 block
C[C@@H]1CN([C@@H](C)CO)C(=O)c2cc(/C=C/c3ccccc3)cnc2O[C@H]1CN(C)S(=O)(=O)c1cccs1	8	94*	.	-1	.	3
O=C(COC(=O)c1cc(Cl)ccc1[N+](=O)[O-])Nc1cccc2ccccc12	.	0	-1	.	5	3
Cc1ccc(N(C)c2nc(N)nc(N)c2N=O)cc1	.	191*	.	.	8	-1
O=C(Cc1ccccc1)OC(COCc1ccccc1)C(=O)NCc1ccccc1 (stereo unspecified)	.	-25	.	.	.	-2
O=c1cc(CSc2nnnn2-c2ccc(O)cc2)nc2sccn12	-4	-2	39*	-7	2	0
O=C(O)c1cc(O)c2c(c1)[C@H]([C@H]1c3cc(C(=O)O)cc(O)c3C(=O)c3c(O[C@@H]4O[C@H](CO)[C@@H](O)[C@H](O)[C@H]4O)cccc31)c1cccc(OC3O[C@H](CO)[C@@H](O)[C@H](O)[C@H]3O)c1C2=O (stereo partly specified)	1	2	47*	2	-39	-3
O=C(CN1CCOCC1)NCC[C@H]1CC[C@@H](NC(=O)Cc2ccccn2)[C@@H](CO)O1	0	-5	.	3	15	0
C[C@@H]1CN([C@H](C)CO)C(=O)c2cc(NC(=O)Nc3ccc(F)cc3)ccc2O[C@H]1CN(C)Cc1ccc(-c2ccccc2)cc1	1	-8	.	32	-6	51*
O=C(c1ccccc1F)N1CC(=O)N2[C@@H](CO)[C@H](c3ccc(C#Cc4ccccc4)cc3)[C@@H]2C1	.	79*	.	.	-7	-2
Cc1noc(C)c1NC(=O)N(C)C[C@@H]1Oc2c(NS(=O)(=O)c3ccc(Cl)cc3)cccc2C(=O)N([C@@H](C)CO)C[C@H]1C	1	1	.	3	-1	13
CCN(CC)C(=O)c1ccccc1NC(=O)c1cccc(S(=O)(=O)N(CC)CC)c1	.	2	-14	.	1	3
NS(=O)(=O)c1ccc(CCNC(=O)CCCNC(=O)c2ccc(Cl)cc2)cc1	0	0	8	-1	5	2
CCN(CC)CC(=O)Nc1sc(C)cc1C(=O)c1ccccc1	-4	-4	-6	-7	1	-1
COCC(=O)Nc1ccc2c(c1)C(=O)N(C)[C@@H]1CC[C@@H](CC(=O)NCc3ccc(OC)cc3)O[C@@H]1CO2	2	.	.	-8	-6	.
